ChEMBL document CHEMBL1156597, “Structure-activity relationship of kahalalide F synthetic analogues” (J Med Chem, 2008)

Key:
DU-145 = assay: Cytotoxicity against human DU145 cells after 48 hrs by SRB assay; type: functional, cell-based; conditions: Homo sapiens, DU-145, 48 h; for CC50: read-out: LC50 (the source's name)
Procedure, shortened: (§1)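 Cells grown in RPMI 1640 with 10% FBS and penicillin/streptomycin at 37 °C and 5% CO₂, trypsinized, then seeded at 5 × 10³/well. After 18 h drug-free attachment, samples in DMSO/EtOH/PBS (0.5:0.5:99) were added for 48 h continuous exposure. Cells were fixed with cold TCA (1 h, 4 °C) and stained with SRB (10 min). Tris-solubilized stain read at 490 nm. Triplicate wells, mean ± SD; GI₅₀ derived.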

SK-BR-3 = assay: Cytotoxicity against human SKBR3 cells after 48 hrs by SRB assay; type: functional; conditions: SK-BR-3, 48 h; for GI50: read-out: GI50; for CC50: read-out: LC50 (the source's name); procedure, shortened: as §1
[1] = Cytotoxicity against human IGROV-ET cells after 48 hrs by SRB assay; type: functional; conditions: for CC50: read-out: LC50 (the source's name); procedure, shortened: as §1
PANC-1 = assay: Cytotoxicity against human PANC1 cells after 48 hrs by SRB assay; type: functional; conditions: PANC-1, 48 h; for CC50: read-out: LC50 (the source's name); procedure, shortened: as §1
A549 = assay: Cytotoxicity against human A549 cells after 48 hrs by SRB assay; type: functional, cell-based; conditions: Homo sapiens, A549, 48 h; for GI50: read-out: GI50; procedure, shortened: as §1
LNCaP = assay: Cytotoxicity against human LNcaP cells after 48 hrs by SRB assay; type: functional; conditions: for CC50: read-out: LC50 (the source's name); procedure, shortened: as §1
K562 = assay: Cytotoxicity against human K562 cells after 48 hrs by SRB assay; type: functional; conditions: K562, 48 h; for CC50: read-out: LC50 (the source's name); procedure, shortened: as §1
LoVo [2] = assay: Cytotoxicity against human doxorubicin resistant LoVo cells after 48 hrs by SRB assay; type: functional; conditions: for CC50: read-out: LC50 (the source's name); procedure, shortened: as §1
LoVo [3] = assay: Cytotoxicity against human LoVo cells after 48 hrs by SRB assay; type: functional; conditions: for CC50: read-out: LC50 (the source's name)
[4] = Cytotoxicity against human HeLa-APL cells after 48 hrs by SRB assay; type: functional; procedure, shortened: as §1
SK-MEL-28 = assay: Cytotoxicity against human SK-MEL-28 cells after 48 hrs by SRB assay; type: functional, cell-based; conditions: Homo sapiens, SK-MEL-28, 48 h; for GI50: read-out: GI50; for CC50: read-out: LC50 (the source's name); procedure, shortened: as §1
[5] = Cytotoxicity against human IGROV cells after 48 hrs by SRB assay; type: functional; conditions: for CC50: read-out: LC50 (the source's name); procedure, shortened: as §1
HeLa = assay: Cytotoxicity against human HeLa cells after 48 hrs by SRB assay; type: functional; conditions: for CC50: read-out: LC50 (the source's name); procedure, shortened: as §1
HT-29 = assay: Cytotoxicity against human HT29 cells after 48 hrs by SRB assay; type: functional, cell-based; conditions: Homo sapiens, HT-29, 48 h; for CC50: read-out: LC50 (the source's name); procedure, shortened: as §1

SMILES | CC50 (DU-145) | TGI (SK-BR-3) | GI50 (SK-BR-3) | CC50 (SK-BR-3) | CC50 [1] | CC50 (PANC-1) | LC50 (A549) | CC50 (LNCaP) | CC50 (K562) | GI50 (LoVo [2]) | TGI (LoVo [2]) | CC50 (LoVo [2]) | GI50 (LoVo [3]) | TGI (LoVo [3]) | CC50 (LoVo [3]) | LC50 (concentration giving 50% net cell kill) [4] | CC50 (SK-MEL-28) | CC50 [5] | CC50 (HeLa) | CC50 (HT-29) | further results
C/C=C1\NC(=O)[C@H](Cc2ccccc2)NC(=O)[C@@H](C(C)C)NC(=O)[C@@H](C(C)C)NC(=O)[C@H](NC(=O)[C@H](NC(=O)[C@H](CCCN)NC(=O)[C@H]2CCCN2C(=O)[C@H](NC(=O)[C@@H](NC(=O)[C@@H](NC(=O)[C@H](NC(=O)CCCC(C)C)C(C)C)[C@@H](C)O)C(C)C)C(C)C)C(C)C)[C@H](C)OC(=O)[C@H](C(C)C)NC1=O | 1.02 µM | 2.31 µM | 2.12 µM | 1.45 µM | 0.719 µM | 2.19 µM | 2 µM | 1.16 µM | 2.5 µM | 1.43 µM | 1.67 µM | 1.94 µM | 2.46 µM | 2.46 µM | 2.48 µM | 1.69 µM | 1.66 µM | 0.762 µM | 1.12 µM | 3.16 µM | TGI (DU-145): 1.18 µM; GI50 (DU-145; read-out: GI50): 1.36 µM; GI50 (PANC-1): 4.71 µM; TGI (PANC-1): 3.91 µM; TGI (A549): 3.79 µM; GI50 (A549): 2.4 µM; GI50 (LNCaP): 2.34 µM; TGI (LNCaP): 1.96 µM; GI50 [4]: 2.73 µM; TGI [4]: 2.79 µM; TGI (SK-MEL-28): 1.65 µM; GI50 (SK-MEL-28): 1.64 µM; GI50 (HeLa): 1.4 µM; TGI (HeLa): 1.26 µM; GI50 (HT-29): 2.5 µM; TGI (HT-29): 2.81 µM
C/C=C1\NC(=O)[C@H](Cc2ccccc2)NC(=O)[C@@H](C(C)C)NC(=O)[C@@H]([C@H](C)CC)NC(=O)[C@H](NC(=O)[C@H](NC(=O)[C@H](CCCN)NC(=O)[C@H]2CCCN2C(=O)[C@H](NC(=O)[C@@H](NC(=O)[C@@H](NC(=O)[C@H](NC(=O)CCCCC(C)=O)C(C)C)[C@@H](C)O)C(C)C)C(C)C)[C@H](C)CC)[C@H](C)OC(=O)[C@H](C(C)C)NC1=O | 1.67 µM | 6.31 µM | 7.27 µM | 1.05 µM | 0.638 µM | 2.29 µM | 1.81 µM | 1.39 µM | 1.91 µM | 5.05 µM | 7.66 µM | 3.71 µM | 8.59 µM | 8.1 µM | 3.9 µM | 1.44 µM | 1.84 µM | 0.851 µM | 1.37 µM | 2.35 µM | –
C/C=C1\NC(=O)[C@H](Cc2c[nH]c3ccccc23)NC(=O)[C@@H](C(C)C)NC(=O)[C@@H]([C@H](C)CC)NC(=O)[C@H](NC(=O)[C@H](NC(=O)[C@H](CCCN)NC(=O)[C@H]2CCCN2C(=O)[C@H](NC(=O)[C@@H](NC(=O)[C@@H](NC(=O)[C@H](NC(=O)CCCC(C)C)C(C)C)[C@@H](C)O)C(C)C)C(C)C)[C@H](C)CC)[C@H](C)OC(=O)[C@H](C(C)C)NC1=O | 0.785 µM | 0.383 µM | 0.345 µM | 0.425 µM | 0.418 µM | 2.39 µM | 1.38 µM | 1.4 µM | 2.55 µM | 0.507 µM | 0.659 µM | 1.47 µM | 0.628 µM | 0.957 µM | 1.43 µM | 0.975 µM | 1.39 µM | 0.0574 µM | 0.935 µM | 1.19 µM | GI50 (DU-145): 0.823 µM; GI50 (DU-145; read-out: GI50): 0.832 µM; GI50 [1]: 0.439 µM; GI50 ([1]; read-out: GI50): 0.461 µM; TGI (A549): 1.49 µM; GI50 (A549): 1.61 µM; GI50 (LNCaP): 2.06 µM; TGI (LNCaP): 1.61 µM; GI50 (K562): 4.84 µM; TGI (K562): 4.7 µM; GI50 [4]: 1.36 µM; TGI [4]: 1.15 µM; GI50 [5]: 0.0718 µM; GI50 ([5]; read-out: GI50): 0.0875 µM; GI50 (HeLa): 1.36 µM; TGI (HeLa): 1.13 µM; GI50 (HT-29): 1.05 µM; TGI (HT-29): 1.51 µM
C/C=C1\NC(=O)[C@H](Cc2ccccc2)NC(=O)[C@@H](C(C)C)NC(=O)[C@@H]([C@H](C)CC)NC(=O)[C@H](NC(=O)[C@H](NC(=O)[C@H](CCCNC(=O)C(F)(F)F)NC(=O)[C@H]2CCCN2C(=O)[C@H](NC(=O)[C@@H](NC(=O)[C@@H](NC(=O)[C@H](NC(=O)CC[C@@H](C)CC)C(C)C)[C@@H](C)O)C(C)C)C(C)C)[C@H](C)CC)[C@H](C)OC(=O)[C@H](C(C)C)NC1=O | 0.898 µM | 0.19 µM | 0.112 µM | 0.32 µM | 0.528 µM | 1.66 µM | 1.2 µM | 1.41 µM | 1.81 µM | 0.276 µM | 0.282 µM | 0.287 µM | 0.311 µM | 0.296 µM | 0.282 µM | 0.789 µM | 1.22 µM | 0.0875 µM | 0.525 µM | 0.342 µM | TGI (DU-145): 1.1 µM; GI50 (DU-145; read-out: GI50): 1.33 µM; GI50 [1]: 0.508 µM; GI50 ([1]; read-out: GI50): 0.489 µM; TGI (A549): 1.17 µM; GI50 (A549): 1.14 µM; GI50 (LNCaP): 1.46 µM; TGI (LNCaP): 1.99 µM; GI50 [4]: 1.21 µM; TGI [4]: 0.963 µM; TGI (SK-MEL-28): 1.54 µM; GI50 (SK-MEL-28): 1.91 µM; GI50 [5]: 0.276 µM; GI50 ([5]; read-out: GI50): 0.305 µM; GI50 (HeLa): 0.502 µM; TGI (HeLa): 0.463 µM; GI50 (HT-29): 0.266 µM; TGI (HT-29): 0.301 µM
C/C=C1\NC(=O)[C@H](Cc2ccccc2)NC(=O)[C@@H](C(C)C)NC(=O)[C@@H]([C@H](C)CC)NC(=O)[C@H](NC(=O)[C@H](NC(=O)[C@H](CCCN)NC(=O)[C@H]2CCCN2C(=O)[C@H](NC(=O)[C@@H](NC(=O)[C@@H](NC(=O)[C@H](NC(=O)CC[C@@H](C)CC)C(C)C)[C@@H](C)O)C(C)C)C(C)C)[C@H](C)CC)[C@H](C)OC(=O)[C@H](C(C)C)NC1=O | 0.347 µM | 0.462 µM | 0.539 µM | 0.395 µM | 0.975 µM | 2.2 µM | 1.32 µM | 2.03 µM | 2.56 µM | 0.249 µM | 0.25 µM | 1.04 µM | 0.397 µM | 0.385 µM | 0.321 µM | 1.14 µM | 1.67 µM | 1.22 µM | 1.07 µM | 2.06 µM | TGI (DU-145): 2.2 µM; GI50 (DU-145; read-out: GI50): 1.69 µM; GI50 [1]: 0.584 µM; GI50 ([1]; read-out: GI50): 0.55 µM; GI50 (K562): 2.07 µM; TGI (K562): 3.76 µM; GI50 [4]: 1.28 µM; TGI [4]: 1.2 µM; TGI [5]: 1.02 µM; GI50 ([5]; read-out: GI50): 0.827 µM; GI50 (HT-29): 0.73 µM; TGI (HT-29): 1.02 µM
